Legend:
HL-60 = assay: Cytotoxicity against human HL60 cells after 2 days; type: functional, cell-based; details: HL-60, 48 h
In short: (§1)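 Cells grown per supplier's instructions, seeded at 2-4 × 10^4 per well and incubated overnight in medium with 10% FBS, 5% CO2, 37 °C. Day 2: medium replaced with graded compound concentrations from DMSO stock (20 mM). Day 4: CCK-8 added for 4 h, absorbance read at 450 nm. Three experiments, each in triplicate, mean ± S.D.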

HCT-15 = assay: Cytotoxicity against human HCT15 cells after 2 days; type: functional, cell-based; details: HCT-15, 48 h; in short: as §1
DU-145 = assay: Cytotoxicity against human DU145 cells after 2 days; type: functional, cell-based; details: DU-145, 48 h; in short: as §1
HeLa = assay: Cytotoxicity against human HeLa cells after 2 days; type: functional, cell-based; details: 48 h; in short: as §1
MDA-MB-231 = assay: Cytotoxicity against human MDA-MB-231 cells after 2 days; type: functional; in short: as §1
[1] = target: DNA topoisomerase 2-alpha (Homo sapiens) (UniProt P11388); assay: Inhibition of human DNA topoisomerase 2 alpha assessed as inhibition of supercoiled pBR322 DNA relaxation at 100 uM after 30 mins by gel electrophoresis
Sequence of DNA topoisomerase 2-alpha (Homo sapiens) (P11388 whole entry): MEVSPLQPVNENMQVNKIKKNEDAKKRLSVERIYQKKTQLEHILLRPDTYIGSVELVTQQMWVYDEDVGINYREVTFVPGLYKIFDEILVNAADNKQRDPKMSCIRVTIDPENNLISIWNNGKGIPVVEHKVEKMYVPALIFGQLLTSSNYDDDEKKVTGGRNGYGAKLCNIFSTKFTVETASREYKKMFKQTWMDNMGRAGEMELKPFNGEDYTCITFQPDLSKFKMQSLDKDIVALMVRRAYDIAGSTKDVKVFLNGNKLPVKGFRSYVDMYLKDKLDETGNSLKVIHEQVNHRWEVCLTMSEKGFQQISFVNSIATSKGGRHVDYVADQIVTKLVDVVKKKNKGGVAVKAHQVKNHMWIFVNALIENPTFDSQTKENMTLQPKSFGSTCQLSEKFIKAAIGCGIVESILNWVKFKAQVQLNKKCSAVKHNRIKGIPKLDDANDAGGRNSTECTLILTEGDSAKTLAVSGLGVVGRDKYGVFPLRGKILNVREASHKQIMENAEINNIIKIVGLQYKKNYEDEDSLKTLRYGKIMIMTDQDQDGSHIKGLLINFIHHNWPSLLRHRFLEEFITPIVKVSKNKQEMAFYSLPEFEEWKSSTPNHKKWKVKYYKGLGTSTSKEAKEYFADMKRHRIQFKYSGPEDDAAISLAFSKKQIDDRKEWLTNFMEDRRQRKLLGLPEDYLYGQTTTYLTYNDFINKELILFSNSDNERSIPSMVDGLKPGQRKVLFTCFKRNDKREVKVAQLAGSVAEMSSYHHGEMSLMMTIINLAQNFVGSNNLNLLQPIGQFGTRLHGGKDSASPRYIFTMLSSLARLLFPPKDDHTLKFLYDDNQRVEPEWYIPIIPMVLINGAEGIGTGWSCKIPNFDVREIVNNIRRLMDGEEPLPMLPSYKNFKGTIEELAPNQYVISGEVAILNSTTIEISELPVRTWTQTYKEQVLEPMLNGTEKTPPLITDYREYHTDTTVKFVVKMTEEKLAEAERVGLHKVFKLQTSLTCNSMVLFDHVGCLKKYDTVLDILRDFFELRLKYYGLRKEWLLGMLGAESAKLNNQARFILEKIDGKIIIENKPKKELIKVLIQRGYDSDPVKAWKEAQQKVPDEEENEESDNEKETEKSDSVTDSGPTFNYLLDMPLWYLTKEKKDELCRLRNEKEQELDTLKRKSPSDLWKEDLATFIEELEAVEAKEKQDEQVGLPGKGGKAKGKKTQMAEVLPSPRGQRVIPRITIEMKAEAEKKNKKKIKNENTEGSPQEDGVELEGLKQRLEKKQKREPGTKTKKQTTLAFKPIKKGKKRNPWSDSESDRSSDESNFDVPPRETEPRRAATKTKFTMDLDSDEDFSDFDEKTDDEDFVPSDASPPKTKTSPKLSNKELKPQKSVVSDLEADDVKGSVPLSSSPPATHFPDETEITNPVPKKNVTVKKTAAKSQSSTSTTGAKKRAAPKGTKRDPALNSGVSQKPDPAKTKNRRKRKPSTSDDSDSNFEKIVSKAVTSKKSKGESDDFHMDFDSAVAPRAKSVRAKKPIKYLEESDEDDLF
In short: (§2)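 200 ng supercoiled pBR322 with 1 unit human topo IIα, incubated 30 min at 30 °C in 10 mM Tris-HCl pH 7.9, 50 mM NaCl, 5 mM MgCl2, 1 mM EDTA, 1 mM ATP, BSA. Stopped with EDTA. Run on 1% agarose in TAE at 25 V for 4 h, stained with ethidium bromide, supercoiled band quantified under UV. Three experiments in triplicate.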

[2] = target: T1, DNA topoisomerase 1 (Homo sapiens) (UniProt P11387); assay: Inhibition of human recombinant DNA topoisomerase 1 assessed as inhibition of supercoiled pBR322 DNA relaxation at 100 uM after 30 mins by gel electrophoresis
T1 sequence (whole entry): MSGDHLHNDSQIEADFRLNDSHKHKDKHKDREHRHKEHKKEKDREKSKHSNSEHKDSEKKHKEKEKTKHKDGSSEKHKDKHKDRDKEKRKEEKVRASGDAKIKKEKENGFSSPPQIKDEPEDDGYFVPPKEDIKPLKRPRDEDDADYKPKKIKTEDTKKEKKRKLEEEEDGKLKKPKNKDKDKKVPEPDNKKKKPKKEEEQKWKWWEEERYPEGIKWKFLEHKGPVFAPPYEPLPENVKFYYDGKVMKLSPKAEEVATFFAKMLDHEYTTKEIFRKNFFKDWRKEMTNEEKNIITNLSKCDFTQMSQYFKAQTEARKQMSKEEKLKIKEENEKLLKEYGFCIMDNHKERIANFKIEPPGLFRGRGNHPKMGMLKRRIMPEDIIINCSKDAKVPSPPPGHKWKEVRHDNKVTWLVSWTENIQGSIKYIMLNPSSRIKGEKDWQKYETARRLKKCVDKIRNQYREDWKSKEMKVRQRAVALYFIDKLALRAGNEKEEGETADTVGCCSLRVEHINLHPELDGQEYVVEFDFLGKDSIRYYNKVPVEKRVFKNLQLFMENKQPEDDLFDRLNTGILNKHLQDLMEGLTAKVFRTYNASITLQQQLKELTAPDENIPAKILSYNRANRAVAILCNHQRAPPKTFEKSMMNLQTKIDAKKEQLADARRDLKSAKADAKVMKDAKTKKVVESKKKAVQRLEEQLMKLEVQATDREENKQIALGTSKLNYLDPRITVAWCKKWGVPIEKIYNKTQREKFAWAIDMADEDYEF
In short: (§3)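 100 ng pBR322 with 0.4 units recombinant human topo I, incubated 30 min at 37 °C in 10 mM Tris-HCl pH 7.9, 150 mM NaCl, 0.1% BSA, 1 mM spermidine, 5% glycerol. Stopped with sarcosyl stop solution. Run on 1% agarose in TAE at 15 V for 7 h, stained with ethidium bromide, bands quantified under UV. Three experiments in triplicate.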

[3] = target: DNA topoisomerase 2-alpha (Homo sapiens) (UniProt P11388); assay: Inhibition of human DNA topoisomerase 2 alpha assessed as inhibition of supercoiled pBR322 DNA relaxation at 20 uM after 30 mins by gel electrophoresis; in short: as §2
[4] = target: T1, DNA topoisomerase 1 (Homo sapiens); assay: Inhibition of human recombinant DNA topoisomerase 1 assessed as inhibition of supercoiled pBR322 DNA relaxation at 20 uM after 30 mins by gel electrophoresis; in short: as §3

Structure (SMILES) | IC50 (HL-60) | IC50 (HCT-15) | IC50 (DU-145) | IC50 (HeLa) | IC50 (MDA-MB-231) | inhibition [1] | inhibition [2] | inhibition [3] | inhibition [4]
c1ccc(-c2cc(-c3ccco3)c3c(n2)-c2ccccc2OC3)nc1 | 18.6 µM | > 50 µM | 22.9 µM | > 50 µM | 3.3 µM | 23.4% | 4.4% | – | –
c1ccc(-c2cc(-c3ccccn3)c3c(n2)-c2ccccc2OC3)cc1 | > 50 µM | 12.1 µM | 1.9 µM | 2.8 µM | 1.9 µM | 8.7% | 0% | – | –
COc1cc([C@@H]2c3cc4c(cc3[C@@H](O[C@@H]3O[C@@H]5CO[C@@H](C)O[C@H]5[C@H](O)[C@H]3O)[C@H]3COC(=O)[C@H]23)OCO4)cc(OC)c1O [ETOPOSIDE] | – | – | – | – | 0.7 µM | – | – | 22.3% | –
c1ccc(-c2cc(-c3ccccn3)c3c(n2)-c2ccccc2OC3)nc1 | 0.2 µM | 23.1 µM | > 50 µM | > 50 µM | 4.7 µM | 10.7% | 0.6% | – | –
c1csc(-c2cc(-c3cccs3)c3c(n2)-c2ccccc2OC3)c1 | – | – | – | – | – | 7.9% | 0.7% | – | –
c1ccc(-c2cc(-c3cccs3)c3c(n2)-c2ccccc2OC3)cc1 | > 50 µM | 1.2 µM | 2.6 µM | 16 µM | 3.9 µM | 10.8% | 0% | – | –
CC[C@@]1(O)C(=O)OCc2c1cc1n(c2=O)Cc2cc3ccccc3nc2-1 [CAMPTOTHECIN] | – | – | – | – | 0.3 µM | – | – | – | –
c1ccc(-c2cc(-c3cccnc3)c3c(n2)-c2ccccc2OC3)cc1 | – | – | – | – | – | 14% | 0% | – | –
c1coc(-c2cc(-c3cccs3)nc3c2COc2ccccc2-3)c1 | – | – | – | – | – | 14.1% | 9.2% | – | –
c1coc(-c2cc(-c3cccs3)c3c(n2)-c2ccccc2OC3)c1 | – | – | – | – | – | 6.8% | 0% | – | –
c1ccc(-c2cc(-c3cccs3)c3c(n2)-c2ccccc2OC3)nc1 | 13.7 µM | 14 µM | 13.1 µM | 6.2 µM | 2.4 µM | 19.4% | 48.2% | – | 4.1%
c1coc(-c2cc(-c3ccco3)c3c(n2)-c2ccccc2OC3)c1 | 3.4 µM | 0.6 µM | 0.9 µM | 1.3 µM | 0.6 µM | 11.6% | 46.4% | – | 22.9%
c1ccc(-c2cc(-c3ccco3)nc3c2COc2ccccc2-3)nc1 | – | – | – | – | – | 2% | 11.5% | – | –
c1ccc(-c2cc(-c3cccnc3)c3c(n2)-c2ccccc2OC3)nc1 | > 50 µM | 3.3 µM | 4.4 µM | 1.3 µM | 7.2 µM | 8.7% | 2.6% | – | –
c1ccc(-c2cc(-c3ccco3)c3c(n2)-c2ccccc2OC3)cc1 | 7.3 µM | 12.3 µM | 18.6 µM | 1.4 µM | 11.6 µM | 11.5% | 0% | – | –
c1ccc(-c2cc(-c3ccsc3)c3c(n2)-c2ccccc2OC3)cc1 | > 50 µM | > 50 µM | > 50 µM | > 50 µM | 11.9 µM | 17.6% | 3.7% | – | –
c1ccc(-c2cc(-c3cccs3)nc3c2COc2ccccc2-3)nc1 | – | – | – | – | – | 8.5% | 1.8% | – | –
c1csc(-c2cc(-c3ccoc3)c3c(n2)-c2ccccc2OC3)c1 | – | – | – | – | – | 8.4% | 0% | – | –
COc1cccc2c1C(=O)c1c(O)c3c(c(O)c1C2=O)C[C@@](O)(C(=O)CO)C[C@@H]3O[C@H]1C[C@H](N)[C@H](O)[C@H](C)O1 [DOXORUBICIN] | – | – | – | – | 0.4 µM | – | – | – | –
c1ccc(-c2cc(-c3ccoc3)c3c(n2)-c2ccccc2OC3)cc1 | 6.6 µM | 31.1 µM | > 50 µM | 39.6 µM | 10 µM | 10.5% | 1.9% | – | –
c1ccc(-c2cc(-c3ccsc3)nc3c2COc2ccccc2-3)nc1 | > 50 µM | 8.3 µM | 5 µM | > 50 µM | 25.8 µM | 25.3% | 3.3% | 3.2% | –
c1ccc(-c2cc(-c3ccco3)nc3c2COc2ccccc2-3)cc1 | 1.4 µM | 0.4 µM | 0.1 µM | 2.3 µM | 0.2 µM | 28.4% | 4.9% | – | –
c1ccc(-c2cc(-c3cccs3)nc3c2COc2ccccc2-3)cc1 | – | – | – | – | – | 7.5% | 5.5% | – | –
c1ccc(-c2cc(-c3ccccn3)nc3c2COc2ccccc2-3)cc1 | 14.5 µM | 15.6 µM | 7.6 µM | 5 µM | 11.1 µM | 7.2% | 3.1% | – | –
c1cncc(-c2cc(-c3ccco3)nc3c2COc2ccccc2-3)c1 | 1.8 µM | 0.6 µM | 4.6 µM | 2.2 µM | 1.1 µM | 5.6% | 41.6% | – | 15.5%
c1ccc(-c2cc(-c3ccccc3)c3c(n2)-c2ccccc2OC3)cc1 | 18.8 µM | 5.1 µM | 6.9 µM | 14.2 µM | 1.8 µM | 15.4% | 0% | – | –

Reference: ChEMBL document CHEMBL1806416, “Synthesis of 2,4-diaryl chromenopyridines and evaluation of their topoisomerase I and II inhibitory activity, cytotoxicity, and structure-activity relationship” (Eur J Med Chem, 2011)
